# Screens as filed in PubChem.
# HIF act = HIF pathway transcriptional activation | U2OS HRE-luciferase reporter, luminescence; normalized: DMSO 0%, desferrioxamine 100% | actives 0.32% (n = 300,000) | activation, % at 7.5 µM (by protocol);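 active = mean activation of at least 10% of the iron chelator positive control signal, with at least half of replicates also reaching 10%; inconclusive = mean and replicate majority disagree about reaching 10%; inactive = mean and most replicates under 10%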
# T cruzi repl = blocks replication of Trypanosoma cruzi. T. cruzi beta-gal in NIH3T3, luminescence, 90 h. inhibition, % (test concentration not listed). actives 1.4% (n = 300,000). AID 1885;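 active = mean inhibition across valid replicates above about 55%, limit read from the data; inconclusive = mean below that limit but half or more replicates reach it; inactive = mean below it, under half of replicates reach it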;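 also: signal also drops with host cell toxicity which is not excluded here; higher percent means less beta-gal luminescence so fewer parasites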
#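 Material: NIH/3T3 host cells with β-galactosidase reporter T. cruzi; Input: 5,000 host fibroblasts per well; Medium: DMEM, 2% fetal bovine serum; Compound: 50 nL DMSO compound solution per well; Schedule: 3 h host attachment, then at least 90 h co-culture; Detection: luminescent β-galactosidase signal after 60 min lysis.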
# HSF1 activator = increases HSF-1 driven luciferase reporter signal; actives 1.7% (n = 300,000); activation, % at 9 µM; NIH3T3-HGL HSF-1 luciferase reporter, MG132, 8 h; 100% = twice DMSO control signal;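 active = mean replicate activation of at least 50% with a set share of replicates each reaching 50%; inconclusive = only one of those two conditions met; inactive = mean below 50% and too few replicates reaching it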
# HSF1 inh = HSF1 inhibition; NIH3T3-HGL HSE-luciferase, MG132-induced, luminescence 8 h; stronger effect = lower value; activity change, negative = inhibition, % at 7.5 µM (by protocol); actives 0.77% (n = 300,000);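 active = more than half of replicate wells show activity change below -50%, luminescence cut by over half; inconclusive = some wells, but at most half, below -50%; inactive = no replicate well below -50%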;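 also: luciferase reports HSF-1 transcriptional activity via heat shock element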
# Calb FLC = affects C. albicans growth with fluconazole; C. albicans CaCi-2 (fluconazole-resistant clinical isolate) + fluconazole, Alamar Blue growth, 48 h; growth inhibition, % (no concentration beside the values); actives 0.57% (n = 300,000);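 active = growth inhibition above about 58% in most replicates, limit read from the data, passing the limit was not always enough; inconclusive = exactly half the replicates above a set limit; inactive = most replicates below a set limit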;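 also: all wells also contain fluconazole at 8 µg/ml as a sub-toxic cotreatment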
# Hits are given with their value; n = inactive; u = inconclusive; x = no result shown. Sampled rows, rich in hits. Any-hit rate of the full collection: about 4.4%.
SMILES,HIF act,T cruzi repl,HSF1 activator,HSF1 inh,Calb FLC
CN(Cc1ccccc1)S(=O)(=O)c1cn(C)cn1,n,n,n,n,n
C/C(=N\Nc1cccc(C(=O)O)c1)c1ccc(Cl)s1,n,n,n,n,78.0
Cn1c(CCNC(=O)c2cccs2)nnc1SCC(=O)Nc1nc(-c2ccccc2)cs1,n,n,54.3,n,n
COC(=O)C1=CN(c2ccc(OC)cc2)C=C(C(=O)OC)C1c1ccc([N+](=O)[O-])cc1,n,60,n,n,n
CCOC(=O)C1=C(CC)Nc2ccccc2N=C1NC(=O)c1oc2ccccc2c1C,n,n,n,n,n
CN1CCN(/N=C/c2cccc(Cl)c2Cl)CC1,n,62,n,n,n
CC(=O)c1cc(C#N)c(SCc2ccc([N+](=O)[O-])cc2)nc1C,n,n,n,n,n
COC(=O)c1ccc2nc(NC(=O)C(C)(C)C)sc2c1,n,n,n,-55.3,n
CC1CC(C)CN(c2ccc(C(=O)NCc3ccc4c(c3)OCO4)cc2[N+](=O)[O-])C1 (stereo unspecified),n,65,n,n,n
Cc1ccc(C(=O)NN2C(=O)CSC2=S)cc1,n,n,n,n,n
Cc1ccc2[nH]c3c(N4CCc5ccccc5C4)ncnc3c2c1,n,n,92,n,n
COC(=O)C1=C(C)N(CCCC(=O)O)C(=O)NC1c1ccc(C#N)cc1 (stereo unspecified),n,n,n,-66,n
Oc1[nH]c2ccc(Br)cc2c1N=NC(=S)N1CCOCC1,161,55,240,n,96
Cn1c(O)c(/C=N/NC(=O)c2cc3ccccc3cc2O)c2ccccc21,u,n,n,n,83
Cc1ccc(C2C3=C(CC(C)(C)CC3=O)N=C3c4ccccc4C(=O)C32)cc1 (stereo unspecified),n,n,n,n,84.8
Clc1cc(Br)ccc1OCCOCCOc1cccc2cccnc12,n,n,n,n,n
COc1ccc(OC)c2nc(-c3ccc4c(c3)OCO4)ccc12,n,n,54,n,n
Cc1ccc(-c2csc3nnc(SCC(=O)Nc4cccc(C)n4)n23)cc1,n,n,n,n,n
Cc1ccc(NC(=O)c2cccs2)cc1NC(=O)c1cccc(F)c1,n,n,58,n,n
NS(=O)(=O)c1ccc(CCNC(=O)C(=O)C2C(=O)Nc3ccccc32)cc1 (stereo unspecified),n,n,n,n,n
COc1cc(NS(=O)(=O)c2cc(C)ccc2OC)c(OC)cc1Cl,n,n,67.4,n,n
O=C(c1cc(C(=O)N2CCCC2)cc([N+](=O)[O-])c1)N1CCCC1,n,n,n,n,n
O=C(CSc1nnc(NC2CCCCC2)s1)NCc1ccco1,n,n,n,n,n
CCOC(=O)/C(=N\Nc1cc(Cl)ccc1Cl)N1CCOCC1,n,n,n,n,n
NNC(=O)CNC(c1ccccc1)c1cc(Br)ccc1N (stereo unspecified),n,n,n,n,n
SMILES,HIF act,T cruzi repl,HSF1 activator,HSF1 inh,Calb FLC
Cc1c(C#N)c(NC(=O)CCl)n(Cc2cccs2)c1C,n,61.0,n,n,n
Cc1ccc(O)c(C(=O)c2cc(C(=O)NCCc3ccccc3)c(=O)n(CCc3ccccc3)c2)c1,n,61,n,n,n
COc1ccc(Cn2nnnc2C(c2ccccc2Cl)N2CCC(C(N)=O)CC2)cc1 (stereo unspecified),n,n,n,-51,n
O=C(/C=C/Nc1ccccc1Br)c1ccccn1,n,n,n,-61,n
Brc1ccc2[nH]c3c(N4CCc5ccccc5C4)ncnc3c2c1,n,n,58,n,n
CC(C)(CO)NCC(O)Cn1cc(C=O)c2ccccc21 (stereo unspecified),n,n,n,n,n
O=C(CSc1nc(-c2ccccc2)cs1)Nc1nccs1,n,n,n,n,111.8
O=C(N/N=C/c1cc(Br)cs1)c1c[nH]c2ccccc12,n,n,n,n,n
Cc1ccc(/C=N/Nc2nc3ccccc3[nH]2)s1,n,n,452.0,n,u
Cc1ccc(/C=N/n2nnnc2N)cc1[N+](=O)[O-],n,n,n,n,n
COc1cc(/C=N/NC(=O)c2ccncc2)ccc1OC(C)=O,n,n,n,n,n
COC(=O)c1c(C)[nH]c(O)c1C=Nc1ccc(Oc2ccccc2)cc1,n,n,n,n,n
O=C(Cc1cn(Cc2cccc(Cl)c2)c2ccccc12)N1CCCCCC1,n,59,n,n,n
c1ccc2sc(NN=C3CCCCCC3)nc2c1,n,n,n,n,106.3
NC(=O)c1c[nH]c2ccccc12,n,n,n,n,n
CCN(CC)CCCNC(=O)c1ccc2c(SCC(=O)O)c3c(nc2c1)CCC3,x,n,x,x,n
COc1cccc(N2CCN(C(=S)NCc3ccco3)CC2)c1,n,n,55,n,n
Cc1ccc(O)c(C(=O)CC(=O)c2ccc(C(C)(C)C)cc2)c1,n,n,n,n,n
CCOC(=O)NC(=O)CSc1ccc(C)cc1C,n,n,n,n,n
CCOc1ccccc1C(C(=O)NCCOC)N(CCOC)C(=O)Cn1nnc2ccccc21 (stereo unspecified),n,n,n,n,n
CC(C)C(C)(C#N)NC(=O)CN1C(=O)NC2(CCCc3ccccc32)C1=O (stereo unspecified),n,n,n,n,n
CCC[C@@H](CNC)NC[C@H](Cc1ccccc1)NCCCCc1ccccc1,n,n,n,n,n
CCS(=O)(=O)N1CCN(C(=O)c2ccccc2)CC1,n,n,n,-86,n
CSc1ccccc1C(=O)N1CCN(c2ncccn2)CC1,n,n,n,-70,n
Cc1cc(C(F)(F)F)nn1CC(=O)NCc1cccs1,n,n,n,n,n
SMILES,HIF act,T cruzi repl,HSF1 activator,HSF1 inh,Calb FLC
O=C(CCn1c(=O)oc2ccccc21)N1CCCCCC1,n,n,n,n,n
COc1cccc(N=Cc2c(O)c3ccccc3oc2=O)c1,n,n,n,n,n
CCOc1ccc(OCC(=O)Nc2ccc(OC)cc2[N+](=O)[O-])cc1,n,n,n,n,n
c1cn(CCCNc2ncnc3nc[nH]c23)cn1,n,n,n,n,n
O=C(/C=C/c1ccc(Cl)cc1)Nc1nccs1,n,n,63,n,n
O=C(NCc1ccco1)C(c1ccccc1)N(CC1CCCO1)C(=O)Cn1nnc2ccccc21 (stereo unspecified),n,n,n,n,n
COC(c1ccccc1)c1nnc(CCC(=O)N(C)Cc2cccc(-n3cccn3)c2)o1 (stereo unspecified),n,n,n,n,n
CN(C)c1ccc(N=Cc2nc(-c3ccccc3)oc2OC(=O)c2cccc(Cl)c2)cc1,n,n,n,n,n
